# Bioassay records as filed in PubChem.
# aDG glyco act – increases alpha dystroglycan glycosylation. 0.22% of 360,000 active. Pro5-aDG cells, alpha-DG glycosylation AlphaScreen (IIH6); 0% Pro5, 100% B10-LARGE cell signal. activation, % at 10 µM;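 active = activation of at least 8% versus controls, or a plate z-score of at least 8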;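 note: Pro5 are CHO cells carrying HIG-tagged alpha-DG that lacks glycosylation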
# Rce1 inh – inhibitors of yeast Ras-converting enzyme | AID 2563 | 0.27% of 290,000 active | Q03530 | calls only | yeast membranes, quenched prenylated peptide cleavage fluorescence;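 active = fall in fluorescence gain of 50% or more versus controls, with final raw signal at or below 3038400; inconclusive = same 50% fall but final raw signal above 3038400; inactive = fall in fluorescence gain under 50%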;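 note: plate controls were neutral control wells for no effect and wells lacking membranes for full effect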
# Target sequence (Q03530 whole entry, looked up): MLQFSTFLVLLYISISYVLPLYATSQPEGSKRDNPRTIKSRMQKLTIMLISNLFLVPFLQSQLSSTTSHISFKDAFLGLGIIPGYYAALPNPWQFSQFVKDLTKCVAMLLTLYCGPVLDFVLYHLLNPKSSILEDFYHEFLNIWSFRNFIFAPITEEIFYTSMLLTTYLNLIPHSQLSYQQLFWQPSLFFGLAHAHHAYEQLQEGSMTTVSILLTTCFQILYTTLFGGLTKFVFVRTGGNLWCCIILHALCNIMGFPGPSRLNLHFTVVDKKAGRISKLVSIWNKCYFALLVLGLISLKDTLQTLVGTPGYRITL
# T cell HTS – modulates CD8 T cell binding to vesicles. 2C CD8+ T cell-vesicle binding, flow cytometry; hits give low values. response (vesicle binding), % at 7 µM. 0.068% of 330,000 active;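 active = response, share of CD8 T cells binding vesicles, and their 90th percentile fluorescence all below set limits, cut at about 80% in these data, passing the limit was not always enough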;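 note: values below 100% mean blocked vesicle binding to the CD8+ T cells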
#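 incubation = binding step 1.5 h, 37 °C, antibody labelling 20 min, ice | test system = 2C mouse CD8+ T cells | read-out basis = percent CD8+ FL2 mean versus row control | controls = Peptide-free naked vesicles (low) and QL9 vesicles with 0.7% DMSO vehicle (high) | detection = flow cytometry of vesicle-bound cells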
# PolyA inhibitor – yeast polyadenylation inhibition. S. cerevisiae SKY197-pL101 polyadenylation reporter, beta-gal luminescence; efflux-impaired pdr1/pdr3 knockout yeast; score 100 = 6 SD above DMSO. activity score, % at 12 µM. 0.02% of 300,000 active;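 active = lowest replicate activity score at least 50, where 100 means six control SD above control mean; inconclusive = lowest score under 50 but half or more replicates reach 50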;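 note: yeast exposed to compound for 9 h at 30 °C; higher score means more reporter readthrough which indicates perturbed polyadenylation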
# The depositor's hits bear a star; i = inactive; ? = inconclusive; . = no result shown; + = active, no number. A selection: hits, their analogues and other compounds. The true share with any hit is near 0.51%.
SMILES,aDG glyco act,Rce1 inh,T cell HTS,PolyA inhibitor
CC(NC(=O)CCCCCCN1C(=O)c2ccccc2C1=O)c1ccc2c(c1)CCCC2 (centres undefined),0,i,267,82*
CCOC(=O)N1CCC(N2C(=O)c3ccc(C(=O)Nc4ccc(OC)cc4)cc3C2=O)CC1,0,i,394,-21
COc1ccc(C(CNC(=O)c2ccc(S(=O)(=O)N3CC(C)CC(C)C3)cc2)N(C)C)cc1 (centres undefined),1,.,313,.
COc1ccc(-c2cn3cc(C)ccc3n2)cc1Br,94*,i,361,-2
COc1cc2[nH]c3c(=O)n(CCN4CCOCC4)cnc3c2cc1OC,0,+,435,-13
CC(C)CC(=O)NC(=S)Nc1ccc(S(=O)(=O)Nc2nccs2)cc1,0,+,461,3
NC(=NCCCCCCN=C(N)/N=C(\N)Nc1ccc(Cl)cc1)/N=C(\N)Nc1ccc(Cl)cc1,1,+,533,7
CCOC(=O)c1cnc(-n2nc(C)cc2C)nc1Nc1ccc(O)cc1,0,i,451,-4
COc1cccc(NC(=O)Nc2cccn(Cc3ccc(C)cc3)c2=O)c1,5,+,134,-13
Cc1ccc(Nc2nc(-c3ccc(S(=O)(=O)N4CCOCC4)cc3)cs2)cc1Cl,0,+,197,-2
O=C(Nc1ccc(F)cc1)C(c1ccccc1)N1CCN(CC(=O)N2CCCC2)CC1 (centres undefined),0,.,321,.
CN(CCO)c1ncnc2c1sc1nc(N3CCOCC3)c3c(c12)CCC3,0,i,239,-10
COc1ccc(C(CNC(=O)COc2cc(C)c(Cl)c(C)c2)N2CCCCC2)cc1 (centres undefined),0,+,614,13
Cc1ccc(S(=O)(=O)c2cn(C)c3cc(N4CCOCC4)c(F)cc3c2=O)cc1,4,+,475,13
O=C(NC1CCCC1)C1CC(c2ccc(F)cc2)=NO1 (centres undefined),0,i,0.0*,-1
CCc1ccc(NC2=CC(=O)C(=O)c3ccccc32)cc1,5.4*,.,.,.
O=C(CN1C(=O)N/C(=C\c2ccccc2OCc2ccc(C(=O)O)cc2)C1=O)Nc1ccccc1F,0,i,289,13
COc1ccc(OC)c(/C=N/NC(=O)Cn2ccnc2C)c1,0,+,243,27
Cc1cccc(-c2oc3ccccc3c2C#CCCCCO)c1,0,+,410,19
Cc1ccc(S(=O)(=O)N2CCN(C(=O)COC(=O)CNC(=O)c3ccc(Cl)cc3Cl)CC2)c(C)c1,0,.,.,.
COC(=O)C[C@@H]1C=C[C@@H](NC(=O)c2ccccc2F)[C@@H](CO)O1,0,.,.,.
CCc1nnc(NC(=O)[C@@H](NS(=O)(=O)c2ccc3c(c2)OCCO3)C(C)C)s1,0,.,.,.
O=C1c2ccccc2C(=O)N1C/C=C/c1ccccc1,0,i,440,2
CC(C)c1cc(C(=O)OCC(=O)NC2CC2)c(O)c(C(C)C)c1,0,.,.,.
CN(C)c1ccc(C(=O)NCC(c2cccs2)N2CCOCC2)cc1 (centres undefined),0,.,506,.
SMILES,aDG glyco act,Rce1 inh,T cell HTS,PolyA inhibitor
COc1ccc(CNC(=O)/C=C/[C@H]2O[C@@H](n3cc(C)c(=O)[nH]c3=O)C[C@@H]2O)cc1,0,.,.,.
COCCN1C(=O)c2ccccc2C1c1nc2ccccc2[nH]1 (centres undefined),0,.,.,.
O=C1C=C(Nc2ccccc2)C(=O)c2ccccc21,3,i,443,-7
CCn1nnnc1SCC(=O)Nc1nc(C)c(C)s1,0,+,414,7
O=C(c1ccc(Cn2cnnn2)cc1)N1CCCC(Nc2ccc(F)cc2)C1 (centres undefined),0,+,300,-6
CC(C)C(NC(=O)c1ccco1)C(=O)NCC(c1ccco1)N1CCCCC1 (centres undefined),0,+,367,9
C#CCNC(=O)C1=C[C@@H](C2CCCCC2)C[C@@H](OCc2ccc(CO)cc2)O1,0,+,.,-6
CCN(CC)CCCN(C(=O)c1ccccc1C)c1nc(-c2ccc(OC)cc2)cs1,0,i,237,9
CCOc1ccc(OCC)c(NC(=O)c2nnn(CC(=O)Nc3cc(C)cc(C)c3)c2N)c1,5,+,467,-26
COC(=O)CSc1nc(N)c2c3c(sc2n1)CCCC3,0,i,363,-6
CN(C(=O)COC(=O)c1nc(-c2ccccc2)n(-c2ccccc2)n1)C1CCS(=O)(=O)C1 (centres undefined),0,i,307,19
Cc1ccc(CN2CCN(/N=C/c3sccc3C)CC2)c(C)c1,0,i,69,-4
C[C@@H]1CN([C@@H](C)CO)C(=O)CCCn2nncc2CO[C@H]1CN(C)C(=O)c1ccccc1,0,.,.,.
O=c1[nH]c(Nc2ccccn2)cc2ccccc12,0,+,358,-23
CCCOc1ccc(-c2nc3c(c(=O)[nH]c(=O)n3Cc3ccccc3)n2CCO)cc1OCC,0,+,113,12
COc1cc(C(=O)OCC(=O)Nc2ccc(OC(F)F)cc2)cc(OC)c1OC,0,i,209,4
CC(C(=O)Nc1cccc([N+](=O)[O-])c1)N1C(=O)NC2(CCCC2)C1=O (centres undefined),0,i,158,7
COc1ccc(CN2CCCCC2C(=O)Nc2ccc(OC)c(OCC(C)C)c2)cc1OC (centres undefined),0,+,174,2
O=C(c1ccc(-n2cccn2)cc1)N1CCc2c([nH]c3ccccc23)C1c1ccccn1 (centres undefined),0,i,152,-16
Cn1c(Cn2c(=O)sc3ccccc32)nnc1SCC(=O)NC1CCCCC1,0,i,68*,11
COc1ccc(C)cc1NC(=O)C1CCCN1S(=O)(=O)c1ccccc1F (centres undefined),0,.,204,.
O=C(CCSc1ccc(Cl)cc1)NC12CC3CC(CC(C3)C1)C2,1,+,632,4
CC(C)N1CCN(Cc2ccc(OC3CCCC3)cc2)CC1CCO (centres undefined),0,i,397,6
Cc1ccc(NC(=O)COC(=O)[C@H](C)NC(=O)c2ccccc2)cc1S(=O)(=O)N1CCOCC1,0,i,252,-1
Cc1ccccc1NC(=O)CSc1nc2[nH]c(=O)cc(O)c2s1,0,.,.,.
CCC(=O)Nc1cccc(NC(=S)NC(=O)c2cccs2)c1,0,+,166,-7
CCCN(CCC)S(=O)(=O)c1ccc(C(=O)Nc2nnc(-c3cc(OC)cc(OC)c3)o2)cc1,5.5*,i,275,-7
COc1cc2c(cc1OC)C(C)N(C(=O)c1cc3c(=O)oc4ccc(C)cc4c3s1)CC2 (centres undefined),0,+,110,-12
CCOCCCNC1=C(Cl)C(=O)c2ccccc2C1=O,2,i,92,-24
